pEC50: −log10 of the molar value. Activity calls are given as the source filed them. The calls are words filed in the database; no cut-off is given here.
What was measured:
Format in all cases: cell-based
[1] = biological target: T1, Short transient receptor potential channel 3 (Homo sapiens) (UniProt Q13507); assay: Agonist activity at human TRPC3 expressed in HEK293 cells assessed as induction of membrane depolarization measured for 2.5 mins in presence of 0.5 mM Ca2+ by FLIPR membrane potential dye-based fluorescence assay
T1 sequence (whole entry): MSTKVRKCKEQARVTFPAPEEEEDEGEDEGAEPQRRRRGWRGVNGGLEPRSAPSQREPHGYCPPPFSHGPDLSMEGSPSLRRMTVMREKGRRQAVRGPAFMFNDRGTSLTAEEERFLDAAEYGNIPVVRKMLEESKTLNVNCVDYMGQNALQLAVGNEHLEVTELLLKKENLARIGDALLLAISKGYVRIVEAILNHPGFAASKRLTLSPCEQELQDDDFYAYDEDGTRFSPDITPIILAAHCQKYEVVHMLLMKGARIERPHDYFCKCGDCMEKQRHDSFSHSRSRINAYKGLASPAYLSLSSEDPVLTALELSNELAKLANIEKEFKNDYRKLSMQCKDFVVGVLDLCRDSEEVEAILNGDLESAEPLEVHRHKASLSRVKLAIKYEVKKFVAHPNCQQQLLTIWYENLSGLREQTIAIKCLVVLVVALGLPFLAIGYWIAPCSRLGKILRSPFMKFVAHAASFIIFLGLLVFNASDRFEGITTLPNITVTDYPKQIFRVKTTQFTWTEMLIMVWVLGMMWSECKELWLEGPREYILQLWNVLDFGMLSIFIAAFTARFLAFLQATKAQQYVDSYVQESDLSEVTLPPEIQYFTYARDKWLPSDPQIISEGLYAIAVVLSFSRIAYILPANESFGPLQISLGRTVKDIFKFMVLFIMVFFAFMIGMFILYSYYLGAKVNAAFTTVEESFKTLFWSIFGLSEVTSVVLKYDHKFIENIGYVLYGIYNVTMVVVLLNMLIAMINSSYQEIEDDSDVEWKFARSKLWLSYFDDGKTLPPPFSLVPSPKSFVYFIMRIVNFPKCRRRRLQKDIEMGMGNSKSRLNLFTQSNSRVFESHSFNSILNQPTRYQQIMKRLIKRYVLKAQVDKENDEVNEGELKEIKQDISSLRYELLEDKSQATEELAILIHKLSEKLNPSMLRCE
Procedure, shortened: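 HEK293 cells stably expressing human TRPC3, run on a FlexStation at 32 °C. Loaded with FMP dye, or Fluo-type Ca2+ dye with 2 mM probenecid. Extracellular NaCl/HEPES saline, pH 7.4, with 2 mM Ca2+ (standard) or 0.5 mM Ca2+. Read as F/F0. In 0.5 mM Ca2+, FMP EC50 from a Hill fit, n = 6.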

[2] = biological target: T2, Short transient receptor potential channel 7 (Homo sapiens) (UniProt Q9HCX4); assay: (§1) Agonist activity at human TRPC7 receptor expressed in HEK293 cells assessed as induction of channel current in presence of 0.1 mM Ca2+ by whole cell patch-clamp method
T2 sequence (whole entry): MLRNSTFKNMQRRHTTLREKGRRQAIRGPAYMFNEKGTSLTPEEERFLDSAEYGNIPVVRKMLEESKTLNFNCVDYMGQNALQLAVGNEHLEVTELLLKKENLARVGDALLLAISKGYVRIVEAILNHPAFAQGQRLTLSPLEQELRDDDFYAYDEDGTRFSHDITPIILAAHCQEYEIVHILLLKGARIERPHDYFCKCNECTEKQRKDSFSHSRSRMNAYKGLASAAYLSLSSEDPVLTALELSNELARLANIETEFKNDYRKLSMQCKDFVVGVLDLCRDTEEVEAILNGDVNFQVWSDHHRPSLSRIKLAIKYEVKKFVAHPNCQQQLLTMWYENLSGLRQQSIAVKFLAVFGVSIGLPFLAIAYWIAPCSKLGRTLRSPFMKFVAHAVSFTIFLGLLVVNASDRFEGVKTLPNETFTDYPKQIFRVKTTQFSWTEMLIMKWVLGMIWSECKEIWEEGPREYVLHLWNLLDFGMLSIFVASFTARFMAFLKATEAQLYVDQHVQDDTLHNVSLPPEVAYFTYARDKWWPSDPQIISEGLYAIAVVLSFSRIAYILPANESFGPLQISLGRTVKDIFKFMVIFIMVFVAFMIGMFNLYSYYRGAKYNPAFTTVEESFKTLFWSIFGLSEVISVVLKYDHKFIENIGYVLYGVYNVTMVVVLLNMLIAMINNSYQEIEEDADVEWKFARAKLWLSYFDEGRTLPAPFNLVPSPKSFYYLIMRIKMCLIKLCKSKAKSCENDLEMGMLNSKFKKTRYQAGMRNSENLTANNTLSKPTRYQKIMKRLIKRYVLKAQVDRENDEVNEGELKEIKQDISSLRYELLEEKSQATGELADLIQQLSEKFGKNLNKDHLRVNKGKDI
Procedure, shortened: (§2)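 Whole-cell voltage clamp on doxycycline-induced stable HEK293 TRPC7 cells. Pipette (mM): 110 CsCl, 10 HEPES, 10 BAPTA, 1 MgCl2, 4.77 CaCl2 (400 nM free Ca2+), pH 7.2. Bath has 0.1 mM CaCl2, and compound is perfused in bath at increasing concentrations. Ramps run from +100 to −100 mV (100 ms) every 1 s from a 0 mV hold.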

[3] = biological target: T3, Short transient receptor potential channel 7 (Homo sapiens, UniProt Q9HCX4); assay: as §1; procedure, shortened: as §2
T3 sequence (Q9HCX4 whole entry): T2 sequence (whole entry)

[4] = species on record: Rattus norvegicus; assay: Agonist activity at TRPC6 in rat primary glomerular mesangial cells assessed as increase in intracellular calcium level at 1 uM by Fluo4-AM dye-based fluorescence assay
Procedure, shortened: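 Rat glomerular mesangial cells, isolated by graded sieving from male Sprague–Dawley rats, collagenase-digested, cultured in RPMI 1640 with 17% FBS. Grown overnight on coverslips, then loaded with 10 μM Fluo4-AM and 0.02% pluronic F-127 for 1 h at 37 °C in 1 mM Ca2+ saline, pH 7.4. Compound at 1 μM. Confocal imaging, ex 488/em 515 nm, read as F/F0. For the 2-APB condition, 30 μM 2-APB for 2 min beforehand and kept during compound application.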

With `CCOC(=O)N1CCC(c2cc(O)n3nc(C)c(-c4ccc(F)cc4)c3n2)CC1` the Activity [1] was “Dose-dependent effect”, the Activity [2] was “Dose-dependent effect” and the pEC50 [3] was 5.95.
With `Cc1nn2c(O)cc(C3CCN(C(=O)OCc4ccccc4)CC3)nc2c1-c1ccc(F)cc1` the Activity [4] was “Active”.

— ChEMBL document CHEMBL4014306, “Pyrazolopyrimidines as Potent Stimulators for Transient Receptor Potential Canonical 3/6/7 Channels” (J Med Chem, 2017)
